How the values were obtained:
Rattus norvegicus [1] = experiment: Effect of AOS scavenger on premeture ventricular complexes PVCs, arrhythmias induced by ischemia-reperfusion in anesthetized rat, frequency per minute at 100 mg/kg
Rattus norvegicus [2] = experiment: Effect of AOS scavenger on ventricular tachycardia (VT), arrhythmias induced by ischemia-reperfusion in anesthetized rat, frequency, times at 100 mg/kg; assay type: functional, Cardiac ventricle
Rattus norvegicus [3] = experiment: Effect of AOS scavenger on ventricular fibrillation (VF), arrhythmias induced by ischemia-reperfusion in anesthetized rat, incidence at 100 mg/kg; 4/10; assay type: functional, Cardiac ventricle
Rattus norvegicus [4] = experiment: Effect of AOS scavenger on ventricular fibrillation (VF), arrhythmias induced by ischemia-reperfusion in anesthetized rat, frequency, times at 100 mg/kg; assay type: functional, Cardiac ventricle
Rattus norvegicus [5] = experiment: Effect of AOS scavenger on ventricular tachycardia (VT), arrhythmias induced by ischemia-reperfusion in anesthetized rat, duration at 100 mg/kg; assay type: functional, Cardiac ventricle
Rattus norvegicus [6] = experiment: Effect of AOS scavenger on ventricular tachycardia (VT), arrhythmias induced by ischemia-reperfusion in anesthetized rat, incidence at 100 mg/kg; 7/10; assay type: functional, Cardiac ventricle
Rattus norvegicus [7] = experiment: Effect of AOS scavenger on ventricular fibrillation (VF), arrhythmias induced by ischemia-reperfusion in anesthetized rat, duration at 100 mg/kg; assay type: functional, Cardiac ventricle
Rattus norvegicus [8] = species: Rattus norvegicus; experiment: Antilipid peroxidation was determined; assay type: functional
Summary of the method: (§1)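 Rat brain lipid peroxidation: brains from male SD rats (12 weeks old), exsanguinated under pentobarbital anaesthesia, homogenized to 5% in phosphate buffer pH 7.4. Homogenate incubated with test drug at 37 °C for 1 h. Lipid peroxide quantified by the thiobarbituric acid method.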

Rattus norvegicus [9] = species: Rattus norvegicus; experiment: Inhibition of lipid peroxidation was determined with rat brain tissue homogenates; assay type: functional
Summary of the method: (§2)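 Brains excised from male SD rats (12 weeks), exsanguinated under pentobarbital anesthesia; 5% homogenate in phosphate buffer pH 7.4 incubated with test drug 1 h at 37 °C; lipid peroxide quantified by thiobarbituric acid method.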

[10] = Reducing activity determined by the use of stable radical alpha,alpha-di-phenyl-beta-picrylhydrazyl (DPPH); parameters: concentration or dose not given beside the values
Rattus norvegicus [11] = experiment: Effect of AOS scavenger on ventricular fibrillation (VF), arrhythmias induced by ischemia-reperfusion in anesthetized rat, duration at 3 mg/kg; assay type: functional, Cardiac ventricle
Rattus norvegicus [12] = experiment: Effect of AOS scavenger on ventricular tachycardia (VT), arrhythmias induced by ischemia-reperfusion in anesthetized rat, duration at 3 mg/kg; assay type: functional, Cardiac ventricle
Rattus norvegicus [13] = experiment: Effect of AOS scavenger on ventricular fibrillation (VF), arrhythmias induced by ischemia-reperfusion in anesthetized rat, incidence at 3 mg/kg; 8/10; assay type: functional, Cardiac ventricle
Rattus norvegicus [14] = experiment: Effect of AOS scavenger on ventricular tachycardia (VT), arrhythmias induced by ischemia-reperfusion in anesthetized rat, frequency, times at 3 mg/kg; assay type: functional, Cardiac ventricle
Rattus norvegicus [15] = experiment: Effect of AOS scavenger on premeture ventricular complexes PVCs, arrhythmias induced by ischemia-reperfusion in anesthetized rat, duration at 3 mg/kg; assay type: functional, Cardiac ventricle
Rattus norvegicus [16] = experiment: Effect of AOS scavenger on ventricular tachycardia (VT), arrhythmias induced by ischemia-reperfusion in anesthetized rat, incidence at 3 mg/kg; 8/10; assay type: functional, Cardiac ventricle
Rattus norvegicus [17] = experiment: Effect of AOS scavenger on ventricular fibrillation (VF), arrhythmias induced by ischemia-reperfusion in anesthetized rat, frequency, times at 3 mg/kg; assay type: functional, Cardiac ventricle
Rattus norvegicus [18] = experiment: Effect of AOS scavenger on ventricular fibrillation (VF),arrhythmias induced by ischemia-reperfusion in anesthetized rat, duration at 1 mg/kg; assay type: functional, Cardiac ventricle
Rattus norvegicus [19] = experiment: Effect of AOS scavenger on ventricular fibrillation (VF),arrhythmias induced by ischemia-reperfusion in anesthetized rat, incidence at 10 mg/kg; 4/13; assay type: functional, Cardiac ventricle
Rattus norvegicus [20] = experiment: Effect of AOS scavenger on ventricular tachycardia (VT),arrhythmias induced by ischemia-reperfusion in anesthetized rat, duration at 3 mg/kg; assay type: functional, Cardiac ventricle
Rattus norvegicus [21] = experiment: Effect of AOS scavenger on ventricular fibrillation (VF),arrhythmias induced by ischemia-reperfusion in anesthetized rat, incidence at 1 mg/kg; 5/14; assay type: functional, Cardiac ventricle
Rattus norvegicus [22] = experiment: Effect of AOS scavenger on ventricular fibrillation (VF),arrhythmias induced by ischemia-reperfusion in anesthetized rat, incidence at 3 mg/kg; 3/10; assay type: functional, Cardiac ventricle
Rattus norvegicus [23] = experiment: Effect of AOS scavenger on ventricular fibrillation (VF), arrhythmias induced by ischemia-reperfusion in anesthetized rat, frequency, times at 10 mg/kg; assay type: functional, Cardiac ventricle; details: 10 mg/kg
Rattus norvegicus [24] = experiment: Effect of AOS scavenger on ventricular fibrillation (VF),arrhythmias induced by ischemia-reperfusion in anesthetized rat, duration at 10 mg/kg; assay type: functional, Cardiac ventricle
Rattus norvegicus [25] = experiment: Effect of AOS scavenger on ventricular tachycardia (VT),arrhythmias induced by ischemia-reperfusion in anesthetized rat, incidence at 3 mg/kg; 10/10; assay type: functional, Cardiac ventricle
Rattus norvegicus [26] = experiment: Effect of AOS scavenger on premeture ventricular complexes PVCs, arrhythmias induced by ischemia-reperfusion in anesthetized rat, duration at 10 mg/kg; assay type: functional, Cardiac ventricle; details: 10 mg/kg
Rattus norvegicus [27] = experiment: Effect of AOS scavenger on ventricular tachycardia (VT),arrhythmias induced by ischemia-reperfusion in anesthetized rat, duration at 10 mg/kg; assay type: functional, Cardiac ventricle; details: 10 mg/kg
Rattus norvegicus [28] = experiment: Effect of AOS scavenger on premeture ventricular complexes PVCs, arrhythmias induced by ischemia-reperfusion in anesthetized rat, duration at 1 mg/kg; assay type: functional, Cardiac ventricle
Rattus norvegicus [29] = experiment: Effect of AOS scavenger on ventricular tachycardia (VT),arrhythmias induced by ischemia-reperfusion in anesthetized rat, incidence at 10 mg/kg; 13/13; assay type: functional, Cardiac ventricle
Rattus norvegicus [30] = experiment: Effect of AOS scavenger on ventricular tachycardia (VT),arrhythmias induced by ischemia-reperfusion in anesthetized rat, frequency, times at 1 mg/kg; assay type: functional, Cardiac ventricle
Rattus norvegicus [31] = experiment: Effect of AOS scavenger on ventricular tachycardia (VT),arrhythmias induced by ischemia-reperfusion in anesthetized rat, frequency, times at 3 mg/kg; assay type: functional, Cardiac ventricle
Rattus norvegicus [32] = experiment: Effect of AOS scavenger on ventricular fibrillation (VF), arrhythmias induced by ischemia-reperfusion in anesthetized rat, frequency, timesat 3 mg/kg; assay type: functional, Cardiac ventricle
Rattus norvegicus [33] = experiment: Effect of AOS scavenger on ventricular tachycardia (VT),arrhythmias induced by ischemia-reperfusion in anesthetized rat duration at 1 mg/kg; assay type: functional, Cardiac ventricle
Rattus norvegicus [34] = experiment: Effect of AOS scavenger on ventricular fibrillation (VF), arrhythmias induced by ischemia-reperfusion in anesthetized rat, frequency, times at 1 mg/kg; assay type: functional, Cardiac ventricle
Rattus norvegicus [35] = experiment: Effect of AOS scavenger on ventricular fibrillation (VF),arrhythmias induced by ischemia-reperfusion in anesthetized rat, duration at 3 mg/kg; assay type: functional, Cardiac ventricle
Rattus norvegicus [36] = experiment: Effect of AOS scavenger on ventricular tachycardia (VT), arrhythmias induced by ischemia-reperfusion in anesthetized rat, frequency, timesat 10 mg/kg; assay type: functional, Cardiac ventricle
Rattus norvegicus [37] = species: Rattus norvegicus; experiment: Antilipid peroxidation was measured at 10e-5 M concentration; assay type: functional
Summary of the method: as §1

Rattus norvegicus [38] = experiment: Effect of AOS scavenger on ventricular tachycardia (VT),arrhythmias induced by ischemia-reperfusion in anesthetized rat incidence at 10 mg/kg; 4/5; assay type: functional, Cardiac ventricle
Rattus norvegicus [39] = species: Rattus norvegicus; experiment: Inhibition of lipid peroxidation was determined with rat brain tissue homogenates.; assay type: functional
Summary of the method: as §2

Rattus norvegicus [40] = experiment: Effect of AOS scavenger on ventricular fibrillation (VF), arrhythmias induced by ischemia-reperfusion in anesthetized rat, duration at 10 mg/kg; assay type: functional, Cardiac ventricle
Rattus norvegicus [41] = experiment: Effect of AOS scavenger on ventricular fibrillation (VF),arrhythmias induced by ischemia-reperfusion in anesthetized rat, incidence at 10 mg/kg; 5/5; assay type: functional, Cardiac ventricle
Rattus norvegicus [42] = experiment: Effect of AOS scavenger on ventricular tachycardia (VT), arrhythmias induced by ischemia-reperfusion in anesthetized rat, frequency, times at 10 mg/kg; assay type: functional, Cardiac ventricle

Compound: OC[C@@H](O)[C@@H](O)[C@H](O)[C@H](O)CO [MANNITOL]
- Activity (Rattus norvegicus [1]): 4.8 min⁻¹
- Frequency (Rattus norvegicus [2]): 2.7
- Incidence (Rattus norvegicus [3]): 4 N
- Frequency (Rattus norvegicus [4]): 0.8
- Duration (Rattus norvegicus [5]): 7.7 s
- Incidence (Rattus norvegicus [6]): 7 N
- Duration (Rattus norvegicus [7]): 1.3 s

Compound: CCCCCCCCCCCCCCCCCCOC1=C(O)[C@@H](C(O)CO)OC1=O (stereo in doubt; 8) [listing 1 of 2 here]
- Antilipid peroxidation (Rattus norvegicus [8]): 44.7%

Compound: CCCCCCCCCCCCCCCCCCCCCOC1=C(O)OC(C(O)CO)C1=O (stereo not drawn)
- Antilipid peroxidation (Rattus norvegicus [8]): 30.6%
- IC50 (Rattus norvegicus [9]): 11 µM
- Reducing activity [10]: 94.3%

Compound: CCCCCCCCCOC1=C(O)OC(C(O)CO)C1=O (stereo not drawn)
- Antilipid peroxidation (Rattus norvegicus [8]): 22.4%
- IC50 (Rattus norvegicus [9]): 27 µM

Compound: CCCCCCCCCCCOC1=C(O)OC(C(O)CO)C1=O (stereo not drawn)
- Antilipid peroxidation (Rattus norvegicus [8]): 43.4%
- IC50 (Rattus norvegicus [9]): 13 µM
- Reducing activity [10]: 94.6%

Compound: CCCCCCCCCCCCOC1=C(O)OC(C(O)CO)C1=O (stereo not drawn)
- Antilipid peroxidation (Rattus norvegicus [8]): 67.4%
- IC50 (Rattus norvegicus [9]): 5.4 µM

Compound: Cc1c(C)c2c(c(C)c1O)CC[C@@](C)(CCC[C@H](C)CCC[C@H](C)CCCC(C)C)O2 [ALPHA-TOCOPHEROL]
- Duration (Rattus norvegicus [11]): 111.1 s
- Antilipid peroxidation (Rattus norvegicus [8]): 52%
- Duration (Rattus norvegicus [12]): 7.4 s
- Incidence (Rattus norvegicus [13]): 8 N
- Frequency (Rattus norvegicus [14]): 3.1
- Activity (Rattus norvegicus [15]): 23.3 min
- Incidence (Rattus norvegicus [16]): 8 N
- Frequency (Rattus norvegicus [17]): 2.1
- Reducing activity [10]: 72%

Compound: CCCCCCCCCCCCCCCCCCOC1=C(O)[C@@H](C(O)CO)OC1=O (stereo in doubt; 5k)
- Duration (Rattus norvegicus [18]): <4.1 s
- Incidence (Rattus norvegicus [19]): 4 N
- Duration (Rattus norvegicus [20]): <6.9 s
- Incidence (Rattus norvegicus [21]): 5
- Incidence (Rattus norvegicus [22]): 3 N
- Frequency (Rattus norvegicus [23]): <0.5
- Duration (Rattus norvegicus [24]): 0.5 s
- Incidence (Rattus norvegicus [25]): 10 N
- Activity (Rattus norvegicus [26]): 12 min
- IC50 (Rattus norvegicus [9]): 4.3 µM
- Duration (Rattus norvegicus [27]): 12 s
- Activity (Rattus norvegicus [28]): 3.4 min
- Incidence (Rattus norvegicus [29]): 13 N
- Frequency (Rattus norvegicus [30]): 4.3
- Frequency (Rattus norvegicus [31]): 4
- Frequency (Rattus norvegicus [32]): <0.7
- Activity (Rattus norvegicus [15]): <4.5 min
- Duration (Rattus norvegicus [33]): 11.4 s
- Frequency (Rattus norvegicus [34]): <1.1
- Duration (Rattus norvegicus [35]): <1.5 s
- Frequency (Rattus norvegicus [36]): 5.2

Compound: CCCCCCCCCCCCCCCCCCCCOC1=C(O)OC(C(O)CO)C1=O (stereo not drawn)
- Antilipid peroxidation (Rattus norvegicus [8]): 75.8%
- IC50 (Rattus norvegicus [9]): 4.7 µM
- Reducing activity [10]: 95.3%

Compound: CCCCCCCCCCCCCCCCCCOC1=C(O)OC(C2COC(C)(C)O2)C1=O (stereo not drawn)
- Antilipid peroxidation (Rattus norvegicus [37]): 58.5%
- IC50 (Rattus norvegicus [9]): 2.4 µM

Compound: CCCCCCCCCCCCCCCCCCOC1=C(O)[C@@H](C(O)CO)OC1=O (stereo in doubt; 8) [listing 2 of 2 here]
- Incidence (Rattus norvegicus [38]): 4 N
- IC50 (Rattus norvegicus [39]): 9.8 µM
- Frequency (Rattus norvegicus [23]): 1.6
- PVCs (Rattus norvegicus [26]): < 4 PVCs/min
- Duration (Rattus norvegicus [40]): 122.4 s
- Duration (Rattus norvegicus [27]): 11.8 s
- Incidence (Rattus norvegicus [41]): 5 N
- Frequency (Rattus norvegicus [42]): 3.8

Compound: CCCCCCCCCCCCCOC1=C(O)OC(C(O)CO)C1=O (stereo not drawn)
- Antilipid peroxidation (Rattus norvegicus [8]): 57.4%
- IC50 (Rattus norvegicus [9]): 7.4 µM
